NR2E3 ag-1 – NR2E3 agonists in two-hybrid cells, primary screen, cell-based, luminescence, CHO-S, Gal4-NCOR/VP16-NR2E3 | luciferase | inhibition of corepressor binding, % at 3.98 µM | 0.35% of 360,000 active;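 active = inhibition above the mean of all tested compounds plus 3 SD, cut at about 70% in these data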;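 note: 0% = DMSO with NR2E3 transfected cells and 100% = cells lacking NR2E3 construct; higher means lower luciferase signal from less NR2E3 corepressor binding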
core dimer inh – inhibitors of HCV core protein dimerization, primary screen, biochemical, TR-FRET, high-throughput; TR-FRET GST/Flag-core106 dimerization, 1536-well; inhibition, % at 5 µM; 0.33% of 300,000 active;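 active = inhibition above the mean of all tested compounds plus 3 SD, set per screening campaign, cut at about 45% in these data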
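Assay system: tagged HCV core106 pair (GST and Flag); medium: KF-containing HEPES buffer, pH 7.45, DTT, CHAPS, BSA; also added: Eu donor and XL665 acceptor anti-tag antibodies; dosing: 5 µM single dose; timing: compound-protein-antibody incubation 4 h at 22.5 °C; signal: TR-FRET 671 and 617 nm emission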
DAGLB inh – DAGLB lipase inhibitors, primary screen, biochemical, fluorescence, HTS; inhibition, % at 5.17 µM; 0.059% of 340,000 active; Diacylglycerol lipase-beta (Homo sapiens), Q8NCG7; AID 504411, 2011; HEK293T DAGLB membrane lysate, EnzChek fluorogenic substrate; in the data active = inhibition above about 34%;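 note: 0% = enzyme with vehicle and 100% = wells lacking enzyme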
Target sequence (Q8NCG7 whole entry, looked up): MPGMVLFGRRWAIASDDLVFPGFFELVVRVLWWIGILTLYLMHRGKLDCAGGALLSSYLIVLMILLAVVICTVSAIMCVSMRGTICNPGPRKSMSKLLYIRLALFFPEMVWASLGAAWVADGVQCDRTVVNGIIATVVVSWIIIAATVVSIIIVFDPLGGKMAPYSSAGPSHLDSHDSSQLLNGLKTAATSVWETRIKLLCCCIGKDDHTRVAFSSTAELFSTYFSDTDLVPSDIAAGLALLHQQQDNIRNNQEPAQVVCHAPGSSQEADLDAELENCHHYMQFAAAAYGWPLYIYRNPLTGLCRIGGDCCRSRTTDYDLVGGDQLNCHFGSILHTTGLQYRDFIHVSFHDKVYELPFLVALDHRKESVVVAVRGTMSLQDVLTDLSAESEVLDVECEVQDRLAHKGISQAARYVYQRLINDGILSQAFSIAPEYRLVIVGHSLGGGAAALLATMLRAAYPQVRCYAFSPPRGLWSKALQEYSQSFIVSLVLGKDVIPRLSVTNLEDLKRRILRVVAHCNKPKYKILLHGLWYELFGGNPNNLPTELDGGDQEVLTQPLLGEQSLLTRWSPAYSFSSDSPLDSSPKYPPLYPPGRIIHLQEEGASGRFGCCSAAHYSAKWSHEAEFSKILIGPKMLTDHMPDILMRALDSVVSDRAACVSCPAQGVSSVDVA
Vif inh – HIV Vif self-association inhibitors, primary screen, imaging, HEK293T, single point | HEK293T cells, Vif self-association by quenched fluorescence, 24 h | AID 602346, 2012 | inhibition, % at 7.49 µM | 0.35% of 340,000 active; in the data active = inhibition above about 50%, passing the limit was not always enough
NR2E3 ag-2 – inhibitors of NR2E3-RetCOR corepressor binding, primary screen, NR2E3 agonist project, biochemical, TR-FRET, GST-NR2E3, biotin-RetCOR | Photoreceptor-specific nuclear receptor (Homo sapiens), Q9Y5X4 | 1536-well | inhibition of corepressor binding, % at 4.78 µM | 0.12% of 320,000 active;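 active = percent inhibition above the cutoff of mean plus 3 SD of all tested compounds, set per screening campaign, cut at about 20% in these data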;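 note: 0% = DMSO wells and 100% = biotin wells as full block of FRET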
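Material: NR2E3–RetCOR corepressor complex | Quantity: 1.35 nM GST-tagged NR2E3 final | Schedule: 5 h at 4 °C | Replication: Singlicate compound wells | Reagent: RetCOR corepressor, biotinylated, 7 nM | Controls: Biotin wells as high control, 0.6% DMSO wells as low control | Signal: TR-FRET, Eu(K)-anti-GST donor, streptavidin-D2 acceptor, ex 340, em 617/671 nm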
MT1-MMP act inh – blockers of MT1-MMP proenzyme processing, primary screen, HT1080 RFP-PRO-GFP cells, GFP/RFP fluorescence; AID 651647, 2012; 0.061% of 360,000 active; GFP/RFP ratio change, % at 20 µM; GFP/RFP ratio fluorescence, overnight; percent of plate control window, DMSO zero; Matrix metalloproteinase-14 (Homo sapiens), P50281;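 active = GFP/RFP ratio change of at least 30% with cell ATP level not reduced by more than half and red fluorescence within 50% of control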
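system = RFP-PRO-GFP reporter HT1080 cells | dosing = 20 µM single dose, 1% DMSO | timing = overnight cell settling, then overnight compound exposure, 37 °C, 5% CO2 | read-out basis = GFP/RFP fluorescence ratio | controls = DMSO and RFP-L50D-GFP cell wells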
Numbers without * were called inactive; ? = inconclusive; nt = no result given; + = active, no number; ! = not confirmed by another sample. Most compounds without a hit are left out; they make up all but 1.1% or so of the library.

SMILES	NR2E3 ag-1	core dimer inh	DAGLB inh	Vif inh	NR2E3 ag-2	MT1-MMP act inh
COc1cc(COc2ccc(S(=O)(=O)N3CCOCC3)cc2[N+](=O)[O-])ccc1OC(F)F	-3.0	nt	-0.3	57.4*	nt	2.7
O=C(CSc1nnc(-c2ccc(Cl)cc2)n1Cc1ccco1)c1cccs1	-9.2	46.6*	4.1	-7.6	1.9	-3.2
CC(=O)Nc1cccc(OCC(O)Cn2c(C)nc3ccccc32)c1 (stereo unspecified)	-6.8	-2.9	-3.9	1.1	-0.5	nt
CCOC(=O)c1cnn(-c2ccccc2)c1NC(=O)c1ccccc1C	-7.8	-2.5	-1.8	53.9*	3.0	-2.9
Cc1ccccc1NC(=O)Cc1nc(COC(=O)c2cccc([N+](=O)[O-])c2)cs1	-5.1	2.1	0.8	nt	-0.3	3.6
O=S1(=O)CC(N2CC=CC2)CN1Cc1cn(Cc2cccc(C(F)(F)F)c2)nn1 (stereo unspecified)	7.8	nt	nt	nt	nt	0.0
Nc1cc(=O)[nH]c(SCC(=O)N2N=C(c3ccc(Cl)cc3)CC2c2ccco2)n1 (stereo unspecified)	-4.2	48.6*	4.5	-3.8	-1.6	-1.0
Cc1cccc(C)c1-n1nnnc1SCc1nc(N)nc(N(C)C)n1	-10.0	nt	nt	128.7*	nt	-10.9
COc1ccc(S(=O)(=O)N2CCN(C(=O)Cc3ccsc3)CC2)cc1	-3.8	nt	0.5	-2.9	nt	-2.2
Cc1nnc(SCc2nnc(-c3cccs3)o2)n1Cc1ccccc1	-13.2	1.5	-2.1	-4.9	2.1	-0.3
O=C(NCCO)Nc1ccc2nc(-c3ccco3)c(-c3ccco3)nc2c1	nt	75.8*	nt	nt	46.2*	nt
Cc1ccc(OCC(=O)c2ccc(Cl)s2)c([N+](=O)[O-])n1	1.4	56.9*	4.3	2.9	-2.1	-7.8
O=C(CSc1ccc(-c2ccco2)nn1)c1cccc([N+](=O)[O-])c1	-1.8	65.1*	6.2	?	-0.6	8.2
Cc1ccc(CN2CCCN(C)CC2)c(C)c1	-11.0	0.7	1.3	-5.5	-6.4	4.1
CC(C)NS(=O)(=O)c1ccc(OCC(=O)N2CCCC2)cc1	5.3	1.7	2.7	1.0	-4.2	-1.8
COc1ccccc1CNC(=O)CCS(=O)(=O)c1ccc(Cl)cc1	-12.1	-2.7	-0.8	-1.0	1.2	5.8
Cc1cc2c(cc1C)-n1nnnc1C(N(Cc1ccccc1)Cc1ccccc1)C(=O)N2 (stereo unspecified)	nt	nt	nt	nt	nt	-8.8
Cc1ccc(-c2csc(NC(=O)c3ccno3)n2)cc1	-81.8	61.9*	7.2	34.5	-1.2	-2.5
CCOc1ccc(CCNC(=O)Cn2ncn3nc(-c4ccc(OC)cc4)cc3c2=O)cc1OCC	-3.0	8.6	-3.0	0.8	0.9	1.3
CN(c1ccccc1)c1ccc(/C=C(\CCC(=O)O)c2nc3ccccc3s2)cc1[N+](=O)[O-]	36.4	60.4*	27.2	-4.2	-0.2	7.5
CCc1ccc(OC2(C)CCN(Cc3ccccc3OC(F)F)C2)cc1 (stereo unspecified)	-6.3	nt	nt	73.3*	nt	-0.2
COCCNC(=S)N1CCC2CC1c1c(Cl)cccc12 (stereo unspecified)	-13.6	nt	1.3	nt	nt	-0.6
CCOC(=O)c1ccc(S(=O)(=O)N2CCN(CC(O)COc3ccc(C#N)cc3)CC2)cc1 (stereo unspecified)	-11.7	7.1	-5.2	-1.6	0.5	0.9
CCc1ccccc1NNC(=O)c1cc(C)on1	17.4	-5.2	-0.2	-1.7	-0.4	-0.4
COc1ccc(C(=O)c2ccc(Cl)c([N+](=O)[O-])c2)cc1	-8.2	3.4	-3.4	69.2*	0.1	7.0
SMILES	NR2E3 ag-1	core dimer inh	DAGLB inh	Vif inh	NR2E3 ag-2	MT1-MMP act inh
CC1(C(=O)O)CCCN(C(=O)c2cccnc2Oc2ccccc2)C1 (stereo unspecified)	-3.7	nt	nt	0.3	nt	2.4
C(=C\c1ccco1)/c1ccc2ccccc2n1	-3.3	53.2*	nt	18.0	0.2	-20.6
CN(C)CCCN=Cc1c(O)n(Cc2ccc3c(c2)OCO3)c(=O)c2ccccc12	nt	1.0	nt	nt	2.0	nt
CC(C)(C)c1ccc(/C([O-])=C(/C(=S)NCc2ccco2)[n+]2ccccc2)cc1	nt	53.2*	nt	nt	-1.0	nt
CCOC(=O)c1ccc(-c2ccc(/C=N/NC(=O)c3cncc(Br)c3)o2)cc1	-64.4	-2.2	nt	58.0*	-0.7	3.1
CCOc1ccc(C2C(C(=O)c3ccco3)=C(O)C(=O)N2CCCn2ccnc2)cc1 (stereo unspecified)	-24.6	nt	2.3	2.4	nt	1.6
O=C(CN(Cc1ccccc1)C(=O)CNS(=O)(=O)c1ccccc1)NCC1CCCO1 (stereo unspecified)	-14.7	-2.2	1.8	4.3	1.1	0.5
O=C(Nc1nnc(SCc2ccccn2)s1)C1CC(=O)N(c2ccc(F)cc2)C1 (stereo unspecified)	-30.0	54.7*	4.7	-6.1	-0.6	-3.3
O=C(Nc1ccccc1)c1ccc2nc(-c3ccco3)c(-c3ccco3)nc2c1	-18.4	75.2*	14.5	-7.6	-0.1	-3.0
Cc1ccc(N=C2NC(=O)/C(=C/C=C/c3ccco3)S2)cc1	-18.8	59.2*	9.1	-3.4	1.3	-7.0
COc1ccc(N/C=C(\C=C\C#N)S(=O)(=O)c2ccccc2)cc1	-14.2	-1.1	3.9	86.7*	0.8	4.3
CCN1C(=O)[C@H]2[C@@H](c3ccc(-c4ccc(Cl)c(Cl)c4)c(OC)c3)N3CCCC[C@@]3(C(=O)OC)[C@H]2C1=O	9.7	nt	-12.1	-3.9	nt	-5.2
CCNC(=O)NC(=O)COC(=O)c1ccccc1SCC(=O)NC(=O)NCC	-104.1	-24.6	1.2	-6.1	-2.4	35.4*
Fc1cccc(F)c1/C=C/c1ccc2ccccc2n1	-177.7	-1.4	-9.1	-7.5	-1.6	-1.4
CCOC(=O)[C@]12CCC=C1N(Cc1cccc3ccccc13)C(=O)[C@H](CC(=O)NCC1CCCCC1)C2	9.2	nt	nt	nt	nt	-3.7
Cc1cc(C)c2nc(-c3ccccn3)cc(C(=O)NCc3cc(C)n(C)n3)c2c1	-9.0	1.9	-0.4	6.8	3.8	4.1
CCc1ccc(C2C(C#N)=C(N)SC(N)=C2C#N)s1	10.9	52.7*	-1.6	76.9*	17.7	-319.1
CCCc1nnc(NC(=O)CCC(=O)N2CCN(c3ccccc3)CC2)s1	4.4	9.8	4.7	-1.8	-0.8	-0.4
Cc1ccc(-c2cc(C(=O)NCc3ccco3)c3ccccc3n2)o1	7.2	66.4*	-0.1	3.7	3.6	-9.7
O=C(c1ccccc1)c1ccc(C(=O)O)c(C(=O)O)c1	-13.5	nt	0.1	-4.7	nt	0.5
